Here are results for nine compounds from ChEMBL document CHEMBL3286393 (J Med Chem, 2014).

Activity calls are given as the source filed them. No cut-off for these calls is given here.

For orientation: IC50 means the point on the concentration scale where inhibition reaches its midpoint. For orientation: residual activity means the activity still measured, relative to the control.

For data set [1], the target named is T1, Polyunsaturated fatty acid 5-lipoxygenase (Homo sapiens, UniProt P09917).
T1 sequence (P09917 whole entry): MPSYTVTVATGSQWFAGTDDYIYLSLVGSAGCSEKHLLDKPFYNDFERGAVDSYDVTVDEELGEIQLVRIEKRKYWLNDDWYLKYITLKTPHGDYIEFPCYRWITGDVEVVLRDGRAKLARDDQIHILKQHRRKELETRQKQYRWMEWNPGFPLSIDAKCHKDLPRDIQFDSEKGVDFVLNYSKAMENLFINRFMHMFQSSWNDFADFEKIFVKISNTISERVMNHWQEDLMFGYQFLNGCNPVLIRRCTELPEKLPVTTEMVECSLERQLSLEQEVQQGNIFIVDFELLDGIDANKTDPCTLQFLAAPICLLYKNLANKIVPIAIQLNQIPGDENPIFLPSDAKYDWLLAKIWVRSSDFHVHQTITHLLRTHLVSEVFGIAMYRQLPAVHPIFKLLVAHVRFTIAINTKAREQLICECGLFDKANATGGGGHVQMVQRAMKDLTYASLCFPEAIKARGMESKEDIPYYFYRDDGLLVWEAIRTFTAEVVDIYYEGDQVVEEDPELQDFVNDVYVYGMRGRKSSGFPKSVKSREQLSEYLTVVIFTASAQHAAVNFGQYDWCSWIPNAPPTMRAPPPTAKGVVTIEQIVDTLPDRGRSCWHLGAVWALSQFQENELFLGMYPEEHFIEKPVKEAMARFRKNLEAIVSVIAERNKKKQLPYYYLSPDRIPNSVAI
The experiment in a line: Inhibition of human recombinant 5-LO expressed in Escherichia coli Bl21 (DE3) using arachidonic acid as substrate preincubated for 10 mins measured after 10 mins by RP-HPLC analysis. The method, boiled down: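 5-LO expressed from pT3-5LO in E. coli BL21(DE3), semi-purified on ATP-agarose, diluted in PBS with 1 mM EDTA and 1 mM ATP. Preincubated with compound 10 min at 4 °C, then 30 s at 37 °C. Started with 2 mM CaCl2 plus 20 μM arachidonic acid; 10 min at 37 °C; ice-cold methanol stop. Three to four experiments.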

Data set [2] concerns the target T1, Polyunsaturated fatty acid 5-lipoxygenase. The experiment in a line: Inhibition of 5-LO in human neutrophils using arachidonic acid as substrate preincubated for 15 mins measured after 10 mins by HPLC analysis. The method, boiled down: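 Fresh human neutrophils, 1 × 10⁷/mL in PBS pH 7.4 with 1 mM CaCl2 and 1 mg/mL glucose, preincubated 15 min at 37 °C. LTB4, its all-trans isomers and 5-H(P)ETE by HPLC.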

Data set [3] has as its system Radical scavenging activity. Description: Antioxidant activity assessed as DPPH free radical scavenging activity at 10 uM after 30 mins […] by spectrophotometric analysis. It counts as functional.
Data set [4] is described as follows: Aqueous stability of the compound in at 2 uM in 10 mM aqueous ammonium bicarbonate at pH 7.9 assessed as formation of trans-6-(4'-hydroxy-3'-methoxyphenyl)-2,4-dioxo-5-hexenal measured as residual amount of compound by reversed phase liquid chromatography-coupled mass spectrometry. The settings on record: buffer, pH 7.9, 2 µM. Format: physicochemical. The method, boiled down: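 Compounds at 2 μM in 10 mM aqueous ammonium bicarbonate pH 7.9, incubated 30 min at 37 °C. Analysed by UPLC-MS on a C18 column, gradient acetonitrile/water with 0.07% formic acid, at 0.7 mL/min. Residual amount given as % of control; three to four independent experiments.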

Data set [5] concerns the target T2, Polyunsaturated fatty acid lipoxygenase ALOX12 (Homo sapiens) (UniProt P18054).
T2 sequence (whole entry): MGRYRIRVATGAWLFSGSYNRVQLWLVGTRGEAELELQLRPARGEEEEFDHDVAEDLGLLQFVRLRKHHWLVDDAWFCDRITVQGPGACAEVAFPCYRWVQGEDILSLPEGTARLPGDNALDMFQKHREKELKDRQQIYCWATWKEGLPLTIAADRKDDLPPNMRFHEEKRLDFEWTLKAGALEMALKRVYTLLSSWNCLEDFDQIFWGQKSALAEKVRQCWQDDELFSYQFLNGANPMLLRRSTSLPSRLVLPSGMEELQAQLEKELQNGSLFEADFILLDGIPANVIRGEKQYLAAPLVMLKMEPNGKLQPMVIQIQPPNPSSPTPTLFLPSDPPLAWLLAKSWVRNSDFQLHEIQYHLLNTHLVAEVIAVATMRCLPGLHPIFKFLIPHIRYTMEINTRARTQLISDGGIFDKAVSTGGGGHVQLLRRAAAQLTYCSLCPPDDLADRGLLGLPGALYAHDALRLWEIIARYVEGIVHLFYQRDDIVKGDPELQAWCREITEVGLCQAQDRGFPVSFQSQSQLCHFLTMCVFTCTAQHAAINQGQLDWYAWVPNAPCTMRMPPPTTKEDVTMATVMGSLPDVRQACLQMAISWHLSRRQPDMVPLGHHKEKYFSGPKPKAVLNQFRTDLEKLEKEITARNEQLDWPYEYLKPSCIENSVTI
The experiment in a line: Inhibition of 12-LO in human neutrophils assessed as residual activity relative to control. The settings on record: for residual activity: values are per cent of control.

A further data set concerns LNCaP. The experiment in a line: Cytotoxicity against human LNCAP cells assessed as cell viability after 24 hrs by MTT assay. It counts as cell-based. The method, boiled down:
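LNCaP seeded at 10⁴ cells/well and exposed 24 h. MTT added, then 4 h at 37 °C, 5% CO2, dark. Medium removed and formazan dissolved in DMSO; absorbance at 570 nm.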
For orientation: Tetrazolium dyes change colour on reduction, which living cells bring about.

For a further data set, the system named is PBMC. Description: Cytotoxicity against human PBMCs assessed as cell viability after 24 hrs by MTT assay. It counts as cell-based. The method, boiled down: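 Human PBMC (2 × 10⁵/well), 24 h exposure. MTT then 4 h at 37 °C in darkness. Formazan solubilized with 10% SDS in 20 mM HCl; absorbance 550 nm. Viability relative to untreated cells; IC50 derived.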

Regarding `COc1cc(/C=C/C(=O)/C=C/c2cc(CC=C(C)C)c(O)c(OC)c2)cc(CC=C(C)C)c1O`, the 50% inhibitory concentration (IC50) was 500 nM in data set [1], 1700 nM in data set [2], 43.8 µM in the data set on LNCaP and > 50 µM in the data set with PBMC. Moreover, the Activity in data set [3] stood at 75.8%. For the same compound, the Stability result in data set [4] is reported as “Unstable”. The residual activity in data set [5] was determined as 64.7%.
Consider `COc1cc(/C=C/c2cc(-c3ccc(O)c(OC)c3)[nH]n2)ccc1O`, for which the IC50 in data set [1] was 90 nM; in data set [2], 1900 nM; with LNCaP, > 50 µM; in the data set with PBMC, > 50 µM. Besides, the Activity in data set [3] was found to be 70.3%. Further, in data set [4], the Stability entry is on record as “Unstable”.
Take `COc1cc(/C=C/c2cc(/C=C/c3cc(CC=C(C)C)c(O)c(OC)c3)[nH]n2)cc(CC=C(C)C)c1O`: the IC50 in data set [1] was 100 nM; in data set [2], 800 nM; in the data set on LNCaP, > 50 µM; in the data set on PBMC, > 50 µM. The Activity in data set [3] is 57.3%. Moreover, the Stability result in data set [4] was “Unstable”. Besides, the residual activity in data set [5] came to 68.7%.
For `COc1cc(/C=C/C(=O)CC(=O)c2ccc(O)c(OC)c2)ccc1O`, the IC50 was 2300 nM in data set [1], 9900 nM in data set [2], > 50 µM with LNCaP and > 50 µM in the data set on PBMC. Further, the Activity in data set [3] is 80.2%. Also, the Stability in data set [4] was determined as 72%. The residual activity in data set [5] worked out at 60.6%.
With `COc1cc(/C=C/C(=O)CC(=O)/C=C/c2cc(CC=C(C)C)c(O)c(OC)c2)cc(CC=C(C)C)c1O`, the figures for the IC50 (in data set [1]; with LNCaP; in the data set with PBMC) were 700 nM, > 50 µM and > 50 µM, respectively. In addition, in data set [3], the Activity came to 57.9%. Moreover, the Stability result in data set [4] is listed as “Unstable”. Besides, in data set [5], the inhibition result was “inactive”.
As to `COc1cc(/C=C/c2cc(/C=C/c3ccc(O)c(OC)c3)[nH]n2)ccc1O` [CURCUMIN PYRAZOLE], the IC50 in data set [1] was 70 nM; in data set [2], 700 nM; in the data set with LNCaP, > 50 µM; in the data set with PBMC, > 50 µM. In data set [3], the Activity worked out at 59.6%. Besides, the Stability result in data set [4] is given as “Unstable”.
As to `COc1cc(/C=C/C(=O)/C=C/c2ccc(O)c(OC)c2)ccc1O`, the IC50 in data set [1] stood at 800 nM; in data set [2], 5200 nM; in the data set with LNCaP, 10 µM; in the data set with PBMC it was 34.7 µM. Besides, the Activity in data set [3] was found to be 80.7%. The Stability result in data set [4] is reported as “Unstable”. Besides, the residual activity in data set [5] is 70.1%.
As to `COc1cc(/C=C/C(=O)CC(=O)/C=C/c2ccc(O)c(OC)c2)ccc1O` [CURCUMIN], the Activity in data set [3] came out at 63.9%. Also, in data set [4], the Stability is recorded as 41.6%. The residual activity in data set [5] worked out at 65%. In addition, the half-maximal inhibitory concentration (IC50) in the data set with LNCaP came out at 36 µM; in the data set on PBMC it was 34.8 µM.
On to `COc1cc(CCC(=O)CC(=O)CCc2ccc(O)c(OC)c2)ccc1O` [TETRAHYDROCURCUMIN], for which the figures for the IC50 (in data set [1]; in the data set with LNCaP; with PBMC) were 3200 nM, > 50 µM and > 50 µM, respectively. Moreover, the Activity in data set [3] worked out at 62.2%. Besides, in data set [4], the Stability entry is listed as “Unstable”. Further, the residual activity in data set [5] amounted to 87.4%.
